The source of these data is ChEMBL document CHEMBL1153868, “Novel 8-deaza-5,6,7,8-tetrahydroaminopterin derivatives as dihydrofolate inhibitor: design, synthesis and antifolate activity” (Eur J Med Chem, 2009).

The target of one experiment is T1, Dihydrofolate reductase (Homo sapiens, UniProt P00374).
T1 sequence (P00374 whole entry): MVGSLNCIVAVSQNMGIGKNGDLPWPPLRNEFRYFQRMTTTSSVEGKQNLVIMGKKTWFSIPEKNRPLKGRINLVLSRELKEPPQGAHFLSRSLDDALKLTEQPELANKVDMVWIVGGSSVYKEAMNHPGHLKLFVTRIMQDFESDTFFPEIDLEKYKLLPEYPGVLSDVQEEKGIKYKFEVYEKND
Nature of the experiment: Inhibition of human recombinant DHFR by spectrophotometry.

In a further experiment the test system is HeLa. Nature of the experiment: Cytotoxicity against human HeLa cells after 48 hrs. Format: functional, cell-based. In a few lines: (§1)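 Exponentially growing cells maintained in supplemented RPMI-1640 medium. Exposed to a range of compound concentrations for 48 h. Growth inhibition measured by MTT and SRB assays. IC50 reported as the mean of three independent experiments.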

For the next experiment, the system named is Bel-7402. As to the kind of experiment: Cytotoxicity against human Bel7402 cells after 48 hrs. The class given is functional, cell-based. The conditions noted are these: Bel-7402, 48 h. In a few lines:
as §1

In the next experiment the test system is HL-60. Nature of the experiment: Cytotoxicity against human HL60 cells after 48 hrs. The conditions noted are these: HL-60, 48 h. The class given is functional, cell-based. In a few lines: as §1
Another experiment deals with BGC-823. As to the kind of experiment: Cytotoxicity against human BGC823 cells after 48 hrs. Format: functional, cell-based. The conditions noted are these: BGC-823, 48 h. In a few lines: as §1

For the compound `Nc1nc(N)c2c(n1)CCC(CNc1ccc(C(=O)NC(CCC(=O)O)C(=O)O)cc1)N2` (centres undefined), the half-maximal inhibitory concentration (IC50) (as a rule, the point on the concentration scale where inhibition reaches its midpoint) on Dihydrofolate reductase was found to be 0.56 µM; in the experiment on HeLa it was 0.96 µM; with Bel-7402, 87.9 µM; in the experiment with HL-60 it was 0.9 µM; in the experiment with BGC-823, 0.44 µM.

On to `C=CCN1c2c(N)nc(N)nc2CCC1CNc1ccc(C(=O)NC(CCC(=O)O)C(=O)O)cc1` (centres undefined), for which the 50% inhibitory concentration (IC50) amounted to 1.41 µM on Dihydrofolate reductase; 7.85 µM in the experiment with HeLa; 42.2 µM in the experiment with Bel-7402; 0.7 µM in the experiment on HL-60; 5.2 µM in the experiment with BGC-823.

For `C=CCN(CC1CCc2nc(N)nc(N)c2N1CC=C)c1ccc(C(=O)NC(CCC(=O)O)C(=O)O)cc1` (centres undefined), the IC50 at Dihydrofolate reductase came to 2.15 µM; with HeLa it was 21.7 µM; in the experiment with Bel-7402, 7.1 µM; in the experiment with HL-60, 1.42 µM; in the experiment on BGC-823, 2.43 µM.

Regarding `C=CCN1c2c(N)nc(N)nc2CCC1CNc1ccc(C(=O)NC(CCC(=O)O)C(=O)O)cc1Br` (centres undefined), the IC50 on Dihydrofolate reductase is 2.37 µM; in the experiment with HeLa, 0.9 µM; in the experiment with Bel-7402 it was 1.2 µM; in the experiment on HL-60 it was 0.57 µM; with BGC-823 it was 6.59 µM.

Turning to `Nc1nc(N)c2c(n1)CCC(CNc1ccc(C(=O)NC(CCC(=O)O)C(=O)O)cc1Br)N2CC(Br)CBr` (centres undefined), the concentration for half-maximal inhibition (IC50) is 9.34 µM on Dihydrofolate reductase; 19.4 µM in the experiment on HeLa; 257 µM with Bel-7402; 48.8 µM with HL-60; 22.6 µM in the experiment with BGC-823.

In the case of `CN(Cc1cnc2nc(N)nc(N)c2n1)c1ccc(C(=O)N[C@@H](CCC(=O)O)C(=O)O)cc1` [METHOTREXATE], the IC50 with HeLa came to 0.1 µM; with Bel-7402, 82.3 µM; with HL-60, 0.21 µM; in the experiment on BGC-823 it was 0.11 µM.
